Data set [1] has as its target Macrophage metalloelastase (Homo sapiens, UniProt P39900). As to the kind of experiment: Inhibition of human MMP12 by FRET reporter assay. The procedure, abridged: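 Recombinant human MMP12 activity was read with the fluorogenic FRET reporter substrate LaRee5. Inhibition constants were reported as IC50.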
Background: In a reporter assay the amount or activity of a reporter protein is the signal.

The nature of data set [2]: Half life in TCN buffer at pH 7.5. Format: physicochemical. The procedure, abridged:
(§1)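 Compounds incubated without enzyme in TCN buffer, pH 7.5, at 37 °C. Spontaneous hydrolysis of the N-acylated sulfonamide was followed by HPLC over time, and half-lives (h) were derived from the traces.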

The nature of data set [3]: Stability of compound in heat inactivated fetal calf serum. The data set is classed as ADME. As to conditions: cattle.
The nature of data set [4]: Stability of compound in fetal calf serum. Format: ADME. Conditions: cattle.
Data set [5] in a line: Drug metabolism in TCN buffer assessed as hydrolysis at pH 7.5. Format: physicochemical. The procedure, abridged: as §1

The structures appear in SMILES notation. Residues, ends and D or L forms follow the SMILES beside them. *: point of attachment. Benzenesulfonyl(4-Ph) = O=S(=O)(c1ccc(-c2ccccc2)cc1)*; Benzenesulfonyl(4-OMe) = COc1ccc(S(=O)(=O)*)cc1

In general, IC50 refers to the midpoint of a concentration-inhibition curve. Read a high IC50 as a need for much substance. The half-life is the time needed for the level to fall by half in the phase considered. A higher half-life goes with slow decline.

Sequence of Macrophage metalloelastase (P39900 whole entry): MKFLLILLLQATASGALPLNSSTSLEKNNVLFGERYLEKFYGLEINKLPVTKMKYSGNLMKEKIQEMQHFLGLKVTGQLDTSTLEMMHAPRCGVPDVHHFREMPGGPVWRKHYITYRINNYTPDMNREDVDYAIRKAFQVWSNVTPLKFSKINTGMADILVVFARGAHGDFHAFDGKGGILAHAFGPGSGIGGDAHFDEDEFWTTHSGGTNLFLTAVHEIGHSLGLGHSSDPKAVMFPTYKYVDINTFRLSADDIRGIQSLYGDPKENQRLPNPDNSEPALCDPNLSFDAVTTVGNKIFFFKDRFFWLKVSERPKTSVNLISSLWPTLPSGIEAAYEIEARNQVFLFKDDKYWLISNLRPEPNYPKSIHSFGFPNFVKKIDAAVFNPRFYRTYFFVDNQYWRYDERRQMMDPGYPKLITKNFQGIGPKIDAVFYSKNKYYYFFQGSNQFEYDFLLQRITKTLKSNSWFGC

For `O=C(O)CNS(=O)(=O)c1ccc(-c2ccccc2)cc1`, in data set [1], the IC50 was determined as 0.29 µM.

Turning to `COc1ccc(S(=O)(=O)N(CC(=O)O)C(=O)CNC(=O)[C@H](CC(C)C)NC(=O)[C@@H]2CCCN2C(=O)OCc2ccccc2)cc1`, the half-life in data set [2] was 27 h. The same measure, in the same setting: as for `COc1ccc(S(=O)(=O)N(CC(=O)N[C@@H](CC(C)C)C(=O)N[C@@H](CCC(=O)O)C(=O)N[C@@H](CCC(=O)O)C(=O)N[C@@H](C)C(N)=O)C(=O)CNC(=O)[C@@H]2CCCN2C(=O)OCc2ccccc2)cc1`, the figure is 6.4 h.

`CC(C)C[C@H](NC(=O)CN(C(=O)[C@H](CC(C)C)NC(=O)[C@@H]1CCCN1C(=O)OCc1ccccc1)S(=O)(=O)c1ccc(-c2ccccc2)cc1)C(=O)N[C@@H](CCC(=O)O)C(=O)N[C@@H](CCC(=O)O)C(=O)N[C@@H](C)C(N)=O` showed a half-life in data set [2] of 5.1 h. Moreover, the Stability result in data set [3] and in data set [4] was “Stable” in each case.

Compound `COc1ccc(S(=O)(=O)N(CC(=O)N[C@@H](CC(C)C)C(=O)N[C@@H](CCC(=O)O)C(=O)N[C@@H](CCC(=O)O)C(=O)N[C@@H](C)C(N)=O)C(=O)[C@H](CC(C)C)NC(=O)[C@@H]2CCCN2C(=O)OCc2ccccc2)cc1` showed a half-life in data set [2] of 28 h. On to `CC(C)C[C@H](NC(=O)[C@@H]1CCCN1C(=O)OCc1ccccc1)C(=O)N(CC(=O)O)S(=O)(=O)c1ccc(-c2ccccc2)cc1`, for which the half-life in data set [2] is 27 h. In addition, the Stability entry in data set [3] and in data set [4] was “Stable” throughout. The compound also yielded a concentration for half-maximal inhibition (IC50) in data set [1] of 13 µM. Regarding `COc1ccc(S(=O)(=O)N(CC(=O)O)C(=O)[C@H](CC(C)C)NC(=O)[C@@H]2CCCN2C(=O)OCc2ccccc2)cc1`, the half-life in data set [2] is 77 h.

Take `COc1ccc(S(=O)(=O)NCC(=O)N[C@@H](CC(C)C)C(=O)N[C@@H](CCC(=O)O)C(=O)N[C@@H](CCC(=O)O)C(=O)N[C@@H](C)C(N)=O)cc1` ({Benzenesulfonyl(4-OMe)}-GLEEA-NH2): the Drug metabolism result in data set [5] is given as “Not Active”.

As to `CC(C)C[C@H](NC(=O)CNS(=O)(=O)c1ccc(-c2ccccc2)cc1)C(=O)N[C@@H](CCC(=O)O)C(=O)N[C@@H](CCC(=O)O)C(=O)N[C@@H](C)C(N)=O` ({Benzenesulfonyl(4-Ph)}-GLEEA-NH2), the Drug metabolism result in data set [5] is listed as “Not Active”. This compound also showed an IC50 in data set [1] of 48 µM.
